Results published in ChEMBL document CHEMBL1158354, “Condensed 1,4-dihydropyridines with various esters and their calcium channel antagonist activities” (2009).
Active and inactive are the calls of the source. The rule behind the calls is not given here.

Legend:
[1] = organism: Oryctolagus cuniculus; assay: (§1) Antagonist activity at voltage dependent L-type calcium channel in New Zealand white rabbit sigmoid colon circular smooth muscle strip assessed as relaxation response relative to papaverine; format: functional
[2] = organism: Oryctolagus cuniculus; assay: (§2) Antagonist activity at voltage dependent L-type calcium channel in New Zealand white rabbit sigmoid colon circular smooth muscle strip assessed as relaxation response; format: functional
Outline: (§3)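 Strips held at 1 g basal tension and equilibrated 60 min in Ca2+-free KHS, with the solution changed every 15 min. Strips were then placed in Ca2+-free, 80 mM K+ solution and contracted by cumulative Ca2+ (2.5, 5, 10 mM). At the contraction plateau, compounds were added cumulatively (10^-8–10^-4 M). Emax and pD2 (−log EC50) were derived from concentration–relaxation curves, n = 6.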

[3] = as §1; format: functional; conditions: Oryctolagus cuniculus
[4] = as §2; format: functional, Oryctolagus cuniculus; outline: as §3
[5] = (§4) Antagonist activity at voltage dependent L-type calcium channel in New Zealand white rabbit sigmoid colon circular smooth muscle strip assessed as induction of relaxation response in presence of Ca2+-activated potassium channel blocker tetraethylammonium; format: functional, Oryctolagus cuniculus; parameters: scale not given: the % may be the effect or the level left
[6] = organism: Oryctolagus cuniculus; assay: as §4; format: functional

Row | SMILES | Emax [1] | Activity [2] | pD2 [2] | Emax [3] [%] | pD2 [4] | Activity [5] [%] | Activity [6]
1 | C=CCOC(=O)C1=C(C)NC2=C(C(=O)C(C)(C)CC2)C1c1cc(C(F)(F)F)cc(Cl)c1F (stereo not drawn) | inactive | Dose-dependent effect | inactive | – | – | – | –
2 | COCCOC(=O)C1=C(C)NC2=C(C(=O)CC(C)(C)C2)C1c1cc(C(F)(F)F)cc(Cl)c1F (stereo not drawn) | – | Dose-dependent effect | – | 45 | 5.11 | – | –
3 | CCOC(=O)C1=C(C)NC2=C(C(=O)CC(C)(C)C2)C1c1cc(C(F)(F)F)cc(Cl)c1F (stereo not drawn) | – | Dose-dependent effect | – | 22.8 | 4.74 | – | –
4 | CC1=C(C(=O)OCc2ccccc2)C(c2cc(C(F)(F)F)cc(Cl)c2F)C2=C(CC(C)(C)CC2=O)N1 (stereo not drawn) | inactive | Dose-dependent effect | inactive | – | – | – | –
5 | CC1=C(C(=O)OC(C)(C)C)C(c2cc(C(F)(F)F)cc(Cl)c2F)C2=C(CCC(C)(C)C2=O)N1 (stereo not drawn) | inactive | Dose-dependent effect | inactive | – | – | – | –
6 | COC(=O)C1=C(C)NC2=C(C(=O)C(C)(C)CC2)C1c1cc(C(F)(F)F)cc(Cl)c1F (stereo not drawn) | – | Dose-dependent effect | – | 17.2 | 4.94 | 17.19 | –
7 | CC1=C(C(=O)OCC(C)C)C(c2cc(C(F)(F)F)cc(Cl)c2F)C2=C(CC(C)(C)CC2=O)N1 (stereo not drawn) | inactive | Dose-dependent effect | inactive | – | – | – | –
8 | COC(=O)C1=C(C)NC2=C(C(=O)CC(C)(C)C2)C1c1cc(C(F)(F)F)cc(Cl)c1F (stereo not drawn) | – | Dose-dependent effect | – | 32.2 | 4.84 | – | –
9 | CC1=C(C(=O)OCC(C)C)C(c2cc(C(F)(F)F)cc(Cl)c2F)C2=C(CCC(C)(C)C2=O)N1 (stereo not drawn) | inactive | Dose-dependent effect | inactive | – | – | – | –
10 | CC1(C)CC(=O)C2=C(C1)NC1=C(C(=O)OC1)C2c1cc(C(F)(F)F)cc(Cl)c1F (stereo not drawn) | inactive | Dose-dependent effect | inactive | – | – | – | –
11 | COCCOC(=O)C1=C(C)NC2=C(C(=O)C(C)(C)CC2)C1c1cc(C(F)(F)F)cc(Cl)c1F (stereo not drawn) | – | Dose-dependent effect | – | 43.7 | 4.89 | – | –
12 | CC1=C(C(=O)OC(C)(C)C)C(c2cc(C(F)(F)F)cc(Cl)c2F)C2=C(CC(C)(C)CC2=O)N1 (stereo not drawn) | inactive | Dose-dependent effect | inactive | – | – | – | –
13 | CC1(C)CCC2=C(C1=O)C(c1cc(C(F)(F)F)cc(Cl)c1F)C1=C(COC1=O)N2 (stereo not drawn) | inactive | Dose-dependent effect | inactive | – | – | – | inactive
14 | CCOC(=O)C1=C(C)NC2=C(C(=O)C(C)(C)CC2)C1c1cc(C(F)(F)F)cc(Cl)c1F (stereo not drawn) | – | Dose-dependent effect | – | 23 | 5.06 | – | –
15 | CC1=C(C(=O)OCc2ccccc2)C(c2cc(C(F)(F)F)cc(Cl)c2F)C2=C(CCC(C)(C)C2=O)N1 (stereo not drawn) | inactive | Dose-dependent effect | inactive | – | – | – | –
16 | COC(=O)C1=C(C)NC(C)=C(C(=O)OC)C1c1ccccc1[N+](=O)[O-] [NIFEDIPINE] | – | Dose-dependent effect | – | 94 | 6.92 | – | –
17 | C=CCOC(=O)C1=C(C)NC2=C(C(=O)CC(C)(C)C2)C1c1cc(C(F)(F)F)cc(Cl)c1F (stereo not drawn) | inactive | Dose-dependent effect | inactive | – | – | – | –
